PAFAH2 FP inh – inhibitors of human PAFAH2; Q99487; recombinant PAFAH2, FP-rhodamine activity probe, fluorescence polarization; inhibition, % at 3.39 µM; 0.99% of 340,000 active; AID 492956;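 active = inhibition above the mean over all tested compounds plus 3 SD, cut at about 30% in these data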;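 also: inhibitors block probe labeling of enzyme so polarization drops; 0% = enzyme with DMSO and 100% = wells lacking PAFAH2 protein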
PAFAH1B3 FP inh – inhibitors of human PAFAH1B3; Q15102; recombinant PAFAH1B3, FP-rhodamine probe, fluorescence polarization; inhibition, % at 3.39 µM; 0.28% of 340,000 active; AID 492972;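 active = inhibition above the screen-wide average of all tested compounds plus 3 SD, cut at about 25% in these data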;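 also: 0% = enzyme with DMSO only and 100% = wells lacking PAFAH1B3 protein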
Target sequence (Q15102 whole entry, looked up): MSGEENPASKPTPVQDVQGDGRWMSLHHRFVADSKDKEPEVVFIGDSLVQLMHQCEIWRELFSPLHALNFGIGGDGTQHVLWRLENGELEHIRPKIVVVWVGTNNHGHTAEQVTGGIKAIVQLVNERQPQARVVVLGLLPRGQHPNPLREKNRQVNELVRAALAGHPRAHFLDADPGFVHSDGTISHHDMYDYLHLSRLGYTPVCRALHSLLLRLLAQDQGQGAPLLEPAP
PAFAH1B2 FP inh – inhibitors of human PAFAH1B2; P68402; recombinant PAFAH1B2, FP-rhodamine activity probe, fluorescence polarization; inhibition, % at 3.39 µM; 1.2% of 340,000 active; AID 492953;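 active = inhibition above the mean of all tested compounds plus 3 SD, cut at about 24% in these data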;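 also: 0% = enzyme with DMSO and 100% = wells lacking PAFAH1B2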
Apaf1 inhib – inhibitors of human Apaf-1 apoptosome; O14727; reconstituted apoptosome caspase-3 activity, DEVD-Rh110 fluorescence; inhibition, % at 20 µM; 0.71% of 330,000 active; active = inhibition of at least 40% at 20 µM;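 also: plate controls were DMSO wells for no effect and DEVD-CHO caspase inhibitor wells for full effect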
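Medium: Hepes buffer, pH 7.5 / System: biochemical Apaf-1 apoptosome reconstitution / Measured by: Rh110 fluorescence, excitation 480 nm, emission 540 nm / Times: compound with Apaf-1, dATP, procaspase-3 30 min, then 50 min reaction, room temperature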
pPAFAH FP inh – pPAFAH (human) enzyme inhibition; 1.5% of 330,000 active; Q13093; recombinant pPAFAH, FP-rhodamine probe fluorescence polarization; inhibition, % at 3.39 µM;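 active = inhibition above the mean inhibition across the screen plus 3 SD, cut at about 25% in these data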;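 also: inhibitors block binding of the rhodamine activity-based probe so polarization drops; 0% = enzyme with DMSO and 100% = wells lacking pPAFAH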
Target sequence (Q13093 whole entry, looked up): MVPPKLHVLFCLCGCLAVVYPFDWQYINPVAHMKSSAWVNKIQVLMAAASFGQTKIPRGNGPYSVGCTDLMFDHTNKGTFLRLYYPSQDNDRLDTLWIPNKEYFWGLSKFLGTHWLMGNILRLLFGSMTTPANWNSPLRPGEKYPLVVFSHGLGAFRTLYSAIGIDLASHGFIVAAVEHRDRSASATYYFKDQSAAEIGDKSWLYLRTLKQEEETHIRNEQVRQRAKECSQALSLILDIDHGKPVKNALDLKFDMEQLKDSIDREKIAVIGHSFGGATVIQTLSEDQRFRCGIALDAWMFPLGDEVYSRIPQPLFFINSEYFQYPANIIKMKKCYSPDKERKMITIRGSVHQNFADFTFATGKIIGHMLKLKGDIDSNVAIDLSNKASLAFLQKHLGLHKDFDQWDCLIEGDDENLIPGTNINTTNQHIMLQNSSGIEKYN
Apaf-1 inh conf – Apaf-1 inhibition, single-dose confirmed; shares compounds with Apaf1 inhib; reconstituted apoptosome, caspase-3 DEVD-Rh110 fluorescence; inhibition, % at 20 µM; 25% of 1,800 active;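 active = mean inhibition of at least 40% at 20 µM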;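 also: plate controls were DMSO wells for no effect and DEVD-CHO caspase inhibitor control wells for full effect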
Rh110 interf inh – counter-screen for Apaf-1 inhibitors: fluorescence interference; shares compounds with Apaf1 inhib; Rh110 fluorescence interference, quenched caspase reaction; activation (fluorescence interference), % at 20 µM; 1,800 tested, under 10 active; AID 504615;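 active = signal rise of 40% or more at 20 µM, treated as a fluorescence artifact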
* hit, by the source's call; . = no result shown. Most compounds without a hit are left out; they make up all but 3.1% or so of the library.

SMILES | PAFAH2 FP inh | PAFAH1B3 FP inh | PAFAH1B2 FP inh | Apaf1 inhib | pPAFAH FP inh | Apaf-1 inh conf | Rh110 interf inh
COc1ccc(CNC(=O)CCSCc2cccc(Cl)c2)cc1 | 8 | 3 | 18 | 4 | 13 | . | .
O=C1N[C@@H](Cc2c[nH]c3ccccc23)COC(=O)[C@H](Cc2ccc(F)cc2)C/C=C\C[C@H]1CC(=O)N(CCO)Cc1ccccc1 | 3 | 6 | 10 | 32 | 2 | . | .
COc1ccc(N=C2C(=Nc3ccc(OC)cc3)N(c3ccc(OC)cc3)C(=S)N2c2ccccc2)cc1 | 8 | -3 | 2 | 75* | 4 | 7 | 9
CCOc1ccccc1Nc1nnc(SCC(=O)N(C)C2CCS(=O)(=O)C2)s1 (stereo not drawn) | -5 | 10 | 7 | -1 | 7 | . | .
Cc1ccc(SC(CC(=O)c2ccc(F)cc2)C(=O)O)cc1 (stereo not drawn) | 7 | 11 | 7 | 6 | 1 | . | .
O=C(c1cc2cc(Cl)ccc2[nH]1)N1CCN(c2ccccn2)CC1 | 8 | 6 | 2 | 16 | 0 | . | .
COCCNC(=O)C1Nc2ccc(C(F)(F)F)cc2C2C=CCC12 (stereo not drawn) | 5 | 14 | 8 | 1 | 11 | . | .
CCOC(=O)C1CCN(C2=C(NS(=O)(=O)c3ccc(Br)cc3)C(=O)c3ccccc3C2=O)CC1 | 10 | 7 | 17 | 68* | 16 | 33 | -2
O=C1CC(NS(=O)(=O)c2cccnc2)CN1c1cccc(F)c1 (stereo not drawn) | 1 | 11 | 3 | 1 | 4 | . | .
Cc1ccc(NC(=O)CSCC(=O)NC2=NCCS2)cc1 | 4 | 0 | -3 | -7 | -1 | . | .
O=C(Nc1ccc(OC(F)F)c(Cl)c1)[C@@H]1CCCN1C(=O)c1cccs1 | 1 | 2 | -3 | 92* | 8 | 11 | 6
CCCCn1c(N)c(N(C)C(=O)c2ccc(Br)o2)c(=O)[nH]c1=O | 0 | 1 | 2 | -4 | 5 | . | .
COc1ccc2c(c1)Cc1sc(NC(=O)c3cccnc3)nc1-2 | 5 | 7 | 11 | 89* | 12 | 30 | 4
CNC(=S)N/N=C/c1c2ccccc2c(Cl)c2ccccc12 | -7 | 7 | 0 | 17 | 7 | . | .
COC/C=C/C1=CC2=CC(=O)C(C)(OC(=O)c3cnc4ccccc4n3)C(=O)C2=CN1C1CC1 (stereo not drawn) | -1 | 1 | 6 | 33 | -3 | . | .
CCC(CO)Oc1cc(NCc2ccccc2OC)c2ncn(C(C)C)c2c1 (stereo not drawn) | -1 | 4 | 0 | 61* | 3 | 33 | -1
CN1CCN(c2nc3c(c(=O)n(C)c(=O)n3C)n2CC(=O)C23CC4CC(CC(C4)C2)C3)CC1 | 3 | 6 | -2 | 1 | 1 | . | .
Cc1ccc(O)c(CNc2cccc3cccnc23)c1 | 4 | 7 | 3 | 93* | 13 | 38 | 4
COC(=O)C1=C(C)N(Cc2ccccc2)C(=NCCc2ccccn2)N[C@H]1c1cccc(C(F)(F)F)c1 | -6 | 2 | 0 | 48* | -1 | 12 | 0
COc1cc(NCc2ccccc2)c2ncn(Cc3ccccc3)c2c1 | 5 | 5 | 7 | 50* | 5 | 28 | 4
N#C/C(=C\c1ccc(O)c(O)c1)C(=O)N1CCCC1 | 5 | 11 | 7 | 2 | 8 | . | .
O=C1C=C(c2ccc(OC(F)(F)F)cc2)C[C@@H](c2ccc(F)cc2)C1 | 3 | 0 | 1 | 54* | 0 | 18 | 1
O=C(N/N=C/c1cc([N+](=O)[O-])ccc1O)C1C2CCCCC21 (stereo not drawn) | . | . | . | 0 | 4 | . | .
COc1cc(CCC(=O)Nc2ccc(C)c(S(=O)(=O)N3CCCCCC3)c2)cc(OC)c1OC | -4 | 5 | 2 | -4 | 5 | . | .
CCN(Cc1ccccc1)S(=O)(=O)c1ccc(C(=O)N(CCCN(C)C)c2nc3cc(OC)ccc3s2)cc1 | -4 | 4 | -5 | 40* | 2 | 15 | 12
SMILES | PAFAH2 FP inh | PAFAH1B3 FP inh | PAFAH1B2 FP inh | Apaf1 inhib | pPAFAH FP inh | Apaf-1 inh conf | Rh110 interf inh
COc1cc(OC)cc(-c2sc3ccc(OC)cc3c2-c2ccc(OCCN3CCCCC3)cc2)c1 | 4 | 5 | 0 | 60* | -1 | -3 | 9
COc1ccccc1C(CNC(=O)c1cccc(S(=O)(=O)Nc2ccc(C)cc2)c1)N(C)C (stereo not drawn) | -1 | 6 | 3 | 46* | 18 | 28 | 7
COCc1c(C(=O)NCCc2ccc(OC(F)F)cc2)oc2ccccc12 | -13 | 5 | 18 | 3 | 6 | . | .
Cc1ccc2oc(=O)c3cc(C(=O)NCCCN4CCN(C)CC4)sc3c2c1 | -5 | -2 | 1 | 1 | 5 | . | .
O=C1C=C(Nc2ccccc2)C(=O)c2ccccc21 | -1 | 4 | 3 | 17 | 3 | . | .
CC[C@]1(C(=O)OC)[C@H]2C(=O)N(Cc3ccccc3)C(=O)[C@H]2[C@H]2CN=C(SCC3CC3)N21 | -2 | 5 | 1 | 20 | -7 | . | .
COCCCOc1cc(NCc2ccccc2)c2ncn(C(C)C)c2c1 | 2 | 2 | 8 | 41* | 9 | 27 | 7
COc1ccc(CCn2c(S)nc3ccccc3c2=O)cc1 | -4 | 5 | -1 | -1 | -2 | . | .
CCN(CC)C(=O)[C@H]1CC(CC(=O)NCCCN(C)C)C(=O)N2CCc3c([nH]c4ccccc34)[C@]12C (stereo partly drawn) | -2 | 6 | 1 | 44* | 7 | 10 | -1
